From ChEMBL document CHEMBL4513216, “Probing the Open Global Health Chemical Diversity Library for Multistage-Active Starting Points for Next-Generation Antimalarials” (ACS Infect Dis, 2020)

Experiment: Toxicity liver stage against HepG2, at 10uM
Type: cell-based
Set-up: test concentration 10 uM, cell line HepG2-A16-CD81EGFP
Conditions: human, HepG2-A16-CD81EGFP cells; read-out: INHIBITION
Procedure, shortened: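 Uninfected HepG2-A16-CD81EGFP cells, 3 × 10^3 per well, 1536-well, plated on prespotted compound at 10 μM final, parasite-free screening media added to match infected plates; puromycin 10 μM positive, DMSO 0.5% negative; run in parallel with 48 h PbLuc assay at 37 °C, 5% CO2; viability by CellTiter-Glo luminescence, normalized to controls.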

Row | SMILES | cytotoxicity at 10 µM [%]
1 | O=C(c1cnccn1)N1C[C@@H]2OCC(=O)N(CC3CCCCC3)[C@@H]2C1 | -4.97
2 | COc1cc2c(cc1OC)C(=O)C(Sc1nnnn1C)C2 (stereo not given) | -13.7
3 | COC(=O)c1cc2c(=O)n(C3CC3)ccc2nc1C | -47
4 | COCCSc1ccc(-n2ccnc2)nn1 | 6.11
5 | COCCNC(=O)NCc1cc(-c2ccncc2)n(C2CCCC2)n1 | -8.71
6 | O=C(Cc1ccc(F)cc1)NCCc1ccoc1 | -10.5
7 | COC(=O)c1ccc(S(=O)(=O)N2CCC(Oc3cccnn3)CC2)cc1 | -4.83
8 | O=C(NCc1cccs1)NCC1(O)CCc2ccccc2C1 (stereo not given) | -13.8
9 | CCS(=O)(=O)N1Cc2c(Cn3ccnc3)nn(C)c2C1 | -2.85
10 | CC(C)N1c2sc(-c3ccsc3)nc2CC1C(=O)NC1CC1 (stereo not given) | 8.67
11 | CS(=O)(=O)N1CCOCC12CCN(c1nncs1)CC2 | 6.74
12 | CN(C)c1ncnc2c1CCN(c1cc(C(F)(F)F)ncn1)CC2 | 9.55
13 | O=C(Nc1ccc(Cl)cc1)c1nn(C2CCS(=O)(=O)C2)c2c1CCCC2 (stereo not given) | 2.96
14 | O=C(CC1Cn2ncnc2NC1=O)Nc1ccc(F)c(F)c1 (stereo not given) | 2.02
15 | O=C(O)C1CCCN1c1nc(-c2ccc(Cl)cc2)cc(C(F)(F)F)n1 (stereo not given) | 30.1
16 | Cc1cc(C)nc(C2CCN(C(=O)CO)CC2)n1 | 2.53
17 | O=S(=O)(N1CCCC1)N1CC(c2ccnc(Nc3ccccn3)n2)C1 | 11.8
18 | COCCN1CCC1c1cc(N)nc(C)n1 (stereo not given) | 7.75
19 | CN1CCCC1c1cncc(C(=O)NCCN2CCCCC2)n1 (stereo not given) | 0.388
20 | CC(C)c1nnc(CCC(=O)N2CCCC(c3cnccn3)C2)o1 (stereo not given) | 1.88
21 | CC(=O)N1CCC(Cc2cnc(Nc3cc(C)on3)cn2)CC1 | 3.48
22 | O=C(C1CC1)N1CCC(O)(CN2CCN(c3ccccc3)CC2)C1 (stereo not given) | -3.3

Row | SMILES | cytotoxicity at 10 µM [%]
23 | CN(C)CCN(C)C(=O)Cn1cccc2cc(-c3ccc(F)cc3)nc1-2 | -24.4
24 | COc1ccc(F)cc1-c1ccccc1CC1(C(=O)O)CCOCC1 | 5.57
25 | Cc1nc(C)n(CC2CCCN(c3ccnc(-c4ccccc4)n3)C2)n1 (stereo not given) | 39.4
26 | CC(C)(C)n1cc(C#N)cc1NC(=O)CCNC(=O)c1ccco1 | 1.95
27 | CCCn1cnc(S(=O)(=O)Nc2cccnc2-n2cccn2)c1 | 15.4
28 | CN(Cc1ccsc1)C(=O)c1nc(N2CCCCC2)ncc1Cl | -27.4
29 | Cn1cnnc1C1CCN(c2nc3ccccc3o2)CC1 | 14.1
30 | CCC(CNC(=O)COC)Oc1cccc(F)c1 (stereo not given) | -44.6
31 | CN(Cc1ncnn1C)C(=O)CCn1ccc2ccccc21 | 1.16
32 | Cc1cc(NC(=O)CNC(C)(C)c2nc(C)c(C)s2)no1 | 13.3
33 | COc1cccc(NC(=O)CCCc2nc(C(C)C)no2)c1 | 6.39
34 | COc1ncccc1CNCc1c(C(C)C)nn(C)c1OC | -1.68
35 | O=C(NCc1nnc2n1CCCCC2)N(Cc1ccncc1)C1CC1 | 9.66
36 | CC(C#N)CSc1ccccc1NCC(=O)Nc1ccccc1 (stereo not given) | 6.24
37 | CC1CCN(CCNC(=O)C2CCN(C(=O)NC(C)C)CC2)CC1 | 8.21
38 | Cc1ccc(C(=O)NCC(O)c2ccc(F)c(F)c2)c(=O)[nH]1 (stereo not given) | -3.09
39 | Cc1n[nH]c(C2CN(C(=O)c3coc(Br)c3)CCO2)n1 (stereo not given) | -11.3
40 | O=C(NCC1CC1)C1CSCN1S(=O)(=O)c1ccccc1F (stereo not given) | 5.02
41 | O=C(CNc1ccc(F)cc1OCC(F)(F)F)NCC(F)(F)F | 3.87
42 | CCc1nc(CC(=O)N2CCC(C(=O)N(CC)CC)CC2)cs1 | -1.42
43 | CC(=O)NC(C)C(=O)Nc1ccc(OCc2cccc(F)c2)cc1C (stereo not given) | 0.305
44 | O=C(COCC(F)(F)F)NC1CCCc2cc(OC(F)F)ccc21 (stereo not given) | -5.36

Row | SMILES | cytotoxicity at 10 µM [%]
45 | COc1cc(Cl)c(C)cc1NC(=O)CNc1ccn(CC(N)=O)n1 | 9.8
46 | CC(C)C(NC(=O)c1ccccc1F)C(=O)Nc1cnn(C)c1 (stereo not given) | -7.58
47 | CCCNC(=O)COc1ccc(C)cn1 | -14.5
48 | CN(C)C(=O)c1cccc(NC(=O)N(CCO)Cc2ccsc2)c1 | -13.4
49 | Cc1ccc(CN2CCO[C@@H]3[C@@H](OCc4cccnc4)CC[C@@H]32)o1 | 8.37
50 | O=c1ccc2c(n1CC1CC1)CCN(c1ncccn1)CC2 | 7.17
51 | CN1CCC2(CC1)CN(C(=O)c1cccnc1)c1ccc(Cl)cc12 | -109
52 | COC[C@@H]1CC[C@H]2[C@H](CCN2S(=O)(=O)c2ccc(F)cc2)O1 | -2.76
53 | CCn1cc(CN2CCCn3nc(CNS(C)(=O)=O)cc3C2)c(C)n1 | 4.06
54 | CO[C@@H]1c2ccccc2C2(CCN(C(=O)CNC(=O)C(C)C)CC2)[C@H]1O | -3.26
55 | Cc1cc(C)n(CCN(C)Cc2c[nH]nc2-c2ccc3c(c2)OCO3)n1 | 0.562
56 | Cc1nc[nH]c1C(=O)NCc1cccnc1N(C)C1CCCCC1 | -4.12
57 | Cc1nc2c(c(N3CCC(O)(Cn4ccnc4)CC3)n1)CCNCC2 | 1.37
58 | O=C(O)CC[C@@H]1CN(c2ncnc3[nH]ccc23)CC[C@@H]1N1CCOCC1 | -15.8
59 | O=C(c1ncoc1C1CC1)N1CCN(CCOc2ccccc2)CC1 | -6.93
60 | COc1ccc(-c2noc(Cn3cnc(C)c3)n2)c(OC)c1OC | -13.2
61 | COc1ccc(C(=O)NC2CC2)c(OC2CCN(CC3CC3)CC2)c1 | -1.47
62 | NC(=O)c1cc2c(nc1-c1ccc3c(c1)OCCO3)CCC2 | -1.88
63 | CC(N)C(=O)N1CCC(Oc2cccc(C(F)(F)F)c2)CC1 (stereo not given) | -8.54
64 | CC(C)(C(=O)NCC1CCN(Cc2ncc[nH]2)C1)c1ccccc1 (stereo not given) | 2.15
65 | CNC(=O)CCCNc1cc(C)nc2cc(C)nn12 | -5.97
66 | Cc1ccc(OCC2CCCN(c3cc(C(N)=O)ccn3)C2)cc1 (stereo not given) | 11.1

Row | SMILES | cytotoxicity at 10 µM [%]
67 | NCCc1cccc(CN2CCN(c3ccccc3)C(=O)C2)c1 | 3.47
68 | O=C1NCCCc2[nH]c(Cc3cccc(F)c3)nc21 | -3.47
69 | CCn1cc(Cn2cc(-c3cccc(C(C)N(C)C)c3)nn2)cn1 (stereo not given) | -6.97
70 | CCCc1nnc(N2CCN(C3CCCC3)CC2)o1 | -13.8
71 | CN(C)CCNC(=O)CCC1CCN(C(=O)c2ccc(O)cn2)CC1 | 1.23
72 | CCc1ocnc1C(=O)N1CCN(c2ccc3ccccc3c2)CC1 | 2.99
73 | CCc1cn[nH]c1C1CCN(c2cc(C)c3cc(OC)ccc3n2)CC1 | 1.93
74 | O=C(NCc1cn2cccnc2n1)C1CC(=O)N(Cc2cccnc2)C1 (stereo not given) | -3.23
75 | CSCCC(=O)N(C/C=C/c1ccccc1)CCO | -4.47
76 | COc1ccc([C@@H]2CN(C(=O)CCn3cccn3)C[C@H]2NC(C)=O)cc1 | 7.18
77 | CCN(CC)Cc1cc(C(=O)N2CCCC(O)(CO)C2)c(C)o1 (stereo not given) | 7.87
78 | O=C(c1cc[nH]n1)N1CCc2ccc(S(=O)(=O)N3CCOCC3)cc2C1 | 5.18
79 | CC(C)(O)CCc1ccc(C(=O)N2CCN(CC3CCCC3)CC2)cc1 | 12.4
80 | CCc1cc(C(=O)N2CC[C@@H](c3ccc4c(c3)OCO4)[C@H](O)C2)ccn1 | 1.48
81 | Cc1ccccc1[C@@H]1CN(C(=O)c2ccc3[nH]nnc3c2)C[C@H]1C(=O)O | -7.21
82 | Cc1nc(C(=O)N2CCc3c(nc(-c4ccncc4)[nH]c3=O)C2)cs1 | -6.37
83 | CCc1ccc(CN2CCCC(CO)(CCOC)C2)cc1 (stereo not given) | -0.26
84 | CCCn1nc(C2CCNCC2)n(Cc2ccccc2)c1=O | -12.9
85 | Cc1n[nH]c(C)c1NC(=O)CN1CCCC1c1noc(C2CC2)n1 (stereo not given) | 2.94
86 | Cc1cc(CN2CCN(c3ccc4nncn4n3)CC2)no1 | -4.6
87 | Cc1ccc(CN(C)C(=O)c2ccc(NC3CC3)nc2)o1 | -5.57
88 | Cc1nc(C(C)C)sc1C(=O)NCCNc1ncccn1 | -2.02

Row | SMILES | cytotoxicity at 10 µM [%]
89 | CC(C)n1nc2c(cc1=O)CN(Cc1nc3ccccc3o1)CC2 | -2.19
90 | COCCN1CCC(CNC(=O)C2(c3cc(C)cc(C)c3)CC2)CC1 | -7.94
91 | Cn1cc(-c2nc(CN3CCOC(Cn4cncn4)C3)cs2)cn1 (stereo not given) | -1.41
92 | c1coc(-c2noc(CN3CCc4cncnc4C3)n2)c1 | -9.39
93 | Cc1nc(C2CCCN2CCS(C)(=O)=O)no1 (stereo not given) | -5.07
94 | CN(C)S(=O)(=O)c1ccc(CN2CCCC2CO)o1 (stereo not given) | -6.88
95 | c1nc(N2CCOCC2)ncc1-c1cncn1CCCN1CCCCC1 | -7.08
96 | Fc1ccccc1CNc1ccnc(C2CCNCC2)c1 | 8.88
97 | Cc1nc(N)c2ccc(C3CCCN3)nc2n1 (stereo not given) | 3.67
98 | CC(=O)N1CCOCC2(CN(Cc3ccc(C)o3)CCO2)C1 (stereo not given) | 6.41
99 | O=C([C@H]1CN(Cc2cccnc2)C[C@H]2OCC[C@@H]12)N1CCCO1 | 8.98
100 | CN(C)CCN1CCOCC2(C1)CN(Cc1ccco1)CCO2 (stereo not given) | -111
101 | CN1CCC2(CCN(CC3CCOCC3)CC2)C1=O | 6.77
102 | c1cncc(-c2ccc3c(c2)CCC32CCN(Cc3ccco3)CC2)c1 | 17.1
103 | COc1cc(N2CCC[C@]3(C(=O)O)CN(C(C)C)C[C@@H]3C2)ncn1 | 4.14
104 | C[C@@H]1CN(C2CCOC2)C[C@]12CCN(c1cccnc1)C2=O (stereo not given in full) | 7.49
105 | COCC(=O)N1C[C@@H](OCc2cccnc2)[C@H]2OCCC[C@@H]21 | 2.53
106 | C[C@@H]1C(=O)NC[C@H]2CN(CCc3ccccc3)C[C@H]21 | 5.45
107 | O=S(=O)(C1CC1)N1CCC2(CC1)CC(Oc1cccnc1)CO2 (stereo not given) | -2.27
108 | CN(C)C(=O)N1C[C@H]2CC[C@@H](C1)N(C(=O)c1cccc(N(C)C)c1)C2 | 0.502
109 | N#CC1(C(=O)N2C[C@@H]3CC[C@H]2CN(Cc2ccncc2)C3)CCOCC1 | -11.9
110 | COCCN1C[C@@H]2CC[C@H]1CN(C(=O)CCn1cc(Cl)cn1)C2 | 7.62
